In ChEMBL document CHEMBL2203171, “The use of small molecule probes to study spatially separated stimulus-induced signaling pathways” (Bioorg Med Chem Lett, 2012):
Active and inactive are the calls of the source. The calls are words filed in the database; no cut-off is given here.

Key:
[1] = molecular target: T1, Inhibitor of nuclear factor kappa-B kinase subunit beta (Mus musculus) (UniProt O88351); assay: Inhibition of IKKebta in C57BL/6 mouse BMDM cells assessed as inhibition of LPS-induced IkappaBalpha phosphorylation at 25 uM by Western blot analysis
T1 sequence (whole entry): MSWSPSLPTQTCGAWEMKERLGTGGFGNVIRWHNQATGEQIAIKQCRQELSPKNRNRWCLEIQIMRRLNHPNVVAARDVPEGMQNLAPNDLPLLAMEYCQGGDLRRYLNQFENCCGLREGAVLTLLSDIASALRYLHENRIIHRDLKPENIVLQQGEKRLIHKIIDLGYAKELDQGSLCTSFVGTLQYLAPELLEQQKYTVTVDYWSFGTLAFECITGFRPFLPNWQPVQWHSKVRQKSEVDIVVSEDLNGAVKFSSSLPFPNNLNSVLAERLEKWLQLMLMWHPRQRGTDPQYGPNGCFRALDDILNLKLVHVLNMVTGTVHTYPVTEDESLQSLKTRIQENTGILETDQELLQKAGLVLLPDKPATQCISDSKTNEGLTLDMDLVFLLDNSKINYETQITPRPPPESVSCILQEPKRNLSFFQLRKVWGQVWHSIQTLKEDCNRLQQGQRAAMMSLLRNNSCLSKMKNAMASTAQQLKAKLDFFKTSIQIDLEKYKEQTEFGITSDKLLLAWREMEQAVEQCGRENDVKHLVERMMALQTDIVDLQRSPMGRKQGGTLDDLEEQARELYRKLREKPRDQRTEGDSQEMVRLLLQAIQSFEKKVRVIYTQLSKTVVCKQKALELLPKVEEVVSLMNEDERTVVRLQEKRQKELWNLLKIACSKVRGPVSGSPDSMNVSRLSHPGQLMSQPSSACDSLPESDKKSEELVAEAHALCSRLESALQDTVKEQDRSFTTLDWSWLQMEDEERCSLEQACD

[2] = molecular target: T1, Inhibitor of nuclear factor kappa-B kinase subunit beta (Mus musculus); assay: Inhibition of IKKbeta in C57BL/6 mouse BMDM cells assessed as inhibition of LPS-induced MCP1 […] at 25 uM by Northern blot analysis; format: cell-based
[3] = molecular target: T2, Toll-like receptor 3 (Mus musculus) (UniProt Q99MB1); assay: Inhibition of TRIF recruitment to TLR3 in C57BL/6 mouse BMDM cells assessed as inhibition of pI:pC-induced p38 MAPK activity up to 90 mins; format: cell-based
T2 sequence (whole entry): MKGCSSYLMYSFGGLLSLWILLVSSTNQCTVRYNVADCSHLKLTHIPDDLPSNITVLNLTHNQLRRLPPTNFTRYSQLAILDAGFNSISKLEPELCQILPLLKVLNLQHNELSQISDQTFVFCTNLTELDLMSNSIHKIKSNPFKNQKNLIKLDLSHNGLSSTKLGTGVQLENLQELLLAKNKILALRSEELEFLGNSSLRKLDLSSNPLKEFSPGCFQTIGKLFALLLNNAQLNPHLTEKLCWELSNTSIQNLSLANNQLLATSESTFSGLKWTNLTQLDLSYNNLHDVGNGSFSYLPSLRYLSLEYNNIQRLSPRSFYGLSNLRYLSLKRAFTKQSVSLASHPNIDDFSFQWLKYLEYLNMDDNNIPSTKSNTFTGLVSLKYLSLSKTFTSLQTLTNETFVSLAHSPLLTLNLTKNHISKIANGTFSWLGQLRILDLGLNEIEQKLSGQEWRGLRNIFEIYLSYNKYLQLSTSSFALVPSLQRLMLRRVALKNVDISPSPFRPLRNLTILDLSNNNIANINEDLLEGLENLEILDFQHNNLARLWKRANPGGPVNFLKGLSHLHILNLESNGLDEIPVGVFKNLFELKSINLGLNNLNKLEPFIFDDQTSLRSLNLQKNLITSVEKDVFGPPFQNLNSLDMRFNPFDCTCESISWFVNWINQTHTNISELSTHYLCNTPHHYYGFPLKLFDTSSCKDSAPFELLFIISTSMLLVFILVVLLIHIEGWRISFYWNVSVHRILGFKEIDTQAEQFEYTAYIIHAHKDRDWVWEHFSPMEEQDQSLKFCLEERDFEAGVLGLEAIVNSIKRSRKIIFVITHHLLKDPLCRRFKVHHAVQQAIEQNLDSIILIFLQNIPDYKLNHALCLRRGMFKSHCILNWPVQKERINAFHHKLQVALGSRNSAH
Method in brief: (§1)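 Bone marrow macrophages from C57BL/6 mice, grown in 70% growth medium (DMEM, 10% FBS) plus 30% L929-conditioned medium and given fresh medium 12-14 h before stimulation. Stimuli: IL-1 40 ng/ml, HKSA ~10^8 cfu/ml, pI:pC 50 μg/ml or CpG 10 μg/ml, ± compound at 10 μM (final) added from a 200x DMSO stock. IκBα and p38 profiled by immunoblot. Three independent experiments, quantitated and normalized.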

[4] = molecular target: T1, Inhibitor of nuclear factor kappa-B kinase subunit beta (Mus musculus); assay: Inhibition of IKKbeta in C57BL/6 mouse BMDM cells assessed as inhibition of TNFalpha-induced IkappaBalpha degradation at 50 uM up to 90 mins by Western blot analysis; format: cell-based
[5] = molecular target: T3, Interleukin-1 receptor type 1 (Mus musculus) (UniProt P13504); assay: Inhibition of MyD88 recruitment to IL-1R in C57BL/6 mouse BMDM cells assessed as inhibition of IL-1-induced IkappaBalpha degradation up to 90 mins by Western blot analysis; format: cell-based
T3 sequence (whole entry): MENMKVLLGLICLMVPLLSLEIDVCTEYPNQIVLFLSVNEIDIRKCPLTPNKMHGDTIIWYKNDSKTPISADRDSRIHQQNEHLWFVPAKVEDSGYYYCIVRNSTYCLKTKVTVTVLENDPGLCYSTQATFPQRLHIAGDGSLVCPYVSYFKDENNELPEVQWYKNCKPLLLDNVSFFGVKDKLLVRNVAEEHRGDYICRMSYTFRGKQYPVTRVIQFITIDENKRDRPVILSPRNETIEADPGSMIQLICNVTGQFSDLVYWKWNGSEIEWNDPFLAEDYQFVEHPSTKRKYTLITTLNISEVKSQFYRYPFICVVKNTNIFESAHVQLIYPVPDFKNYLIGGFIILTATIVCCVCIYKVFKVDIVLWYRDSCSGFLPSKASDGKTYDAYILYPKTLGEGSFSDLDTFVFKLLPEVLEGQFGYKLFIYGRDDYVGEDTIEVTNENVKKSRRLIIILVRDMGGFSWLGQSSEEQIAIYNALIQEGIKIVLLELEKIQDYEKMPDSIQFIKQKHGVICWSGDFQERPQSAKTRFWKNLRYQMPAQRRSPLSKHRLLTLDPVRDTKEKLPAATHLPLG
Method in brief: as §1

[6] = molecular target: T1, Inhibitor of nuclear factor kappa-B kinase subunit beta (Mus musculus); assay: Inhibition of IKKbeta in C57BL/6 mouse BMDM cells assessed as inhibition of LPS-induced phosphorylation at 25 uM after 5 mins by Western blot analysis; format: cell-based
Method in brief: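 C57BL/6 marrow-derived macrophages were cultured in 70% growth medium/30% L929-conditioned medium and refreshed 12-14 h before stimulation. Stimuli were TNF 40 ng/ml or LPS 100 ng/ml, ± compound at 25 μM from a 200x DMSO stock. Western blots tracked IKK, p38, IκBα and phospho-RelA. Results from three independent experiments were quantitated and normalized.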

inhibition [1]: Active
inhibition [2]: Active
inhibition [3]: inactive
inhibition [4]: inactive
inhibition [5]: Active
inhibition [6]: Active
Compound: O=C(CCCCCN1C(=O)C=CC1=O)Oc1ccc2cc(C(C(=O)NCc3ccccc3)N(C(=O)Cc3ccc4c(c3)OCO4)C3CC3)ccc2c1 (stereo unspecified)
